Experimental data reported in ChEMBL document CHEMBL3352316, “Optimization of physicochemical properties and safety profile of novel bacterial topoisomerase type II inhibitors (NBTIs) with activity against Pseudomonas aeruginosa” (Bioorg Med Chem, 2014).
In brackets after ≈: the same amount, converted by molar mass.

Key:
Pseudomonas aeruginosa [1] = assay: Antimicrobial activity against Pseudomonas aeruginosa PAO1 after 18 to 20 hrs by broth microdilution; format: functional
Method in brief: (§1)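 Broth microdilution followed CLSI guidelines in Mueller Hinton broth. Inocula were grown 18–20 h at 35 °C on blood agar. Compound in DMSO was tested in doubling dilutions from 64 to 0.06 µg/mL, at 2% DMSO final. Plates were incubated 18–20 h and read at OD 620 nm. MIC was taken as the concentration giving >90% growth inhibition.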

Escherichia coli [2] = assay: Antimicrobial activity against Escherichia coli W3110 after 18 to 20 hrs by broth microdilution; format: functional; details: K-12 substr. W3110; method in brief: as §1
[3] = Inhibition of Escherichia coli topoisomerase IV ATPase activity
[4] = Aqueous solubility of the compound; format: physicochemical; details: buffer
Staphylococcus aureus = assay: Antimicrobial activity against methicillin-susceptible Staphylococcus aureus after 18 to 20 hrs by broth microdilution; format: functional; method in brief: as §1
[5] = Fraction unbound in human plasma by LC/MS-MS analysis; format: ADME, cell-free
Method in brief: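 Equilibrium dialysis: 10 µM compound was spiked into human plasma against phosphate buffer and rotated at 37 °C for 16 h. Plasma and buffer concentrations were quantified by LC/MS–MS with a C18 column and ESI MRM detection.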

[6] = target: Voltage-gated inwardly rectifying potassium channel KCNH2 (Homo sapiens, UniProt Q12809); assay: Inhibition of human ERG by cell-based patch clamp method
[7] = Partition co-efficient, log D of the compound at pH 7.4 by shake flask method; format: physicochemical; details: buffer
Method in brief: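 Shake-flask method with 10 mM phosphate buffer pH 7.4 against n-octanol, shaken 1 h at 1200 rpm to equilibrium. Analysis was by LC/UV with MS confirmation.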

Klebsiella pneumoniae = assay: Antimicrobial activity against Klebsiella pneumoniae after 18 to 20 hrs by broth microdilution; format: functional; method in brief: as §1
Pseudomonas aeruginosa [8] = assay: Antimicrobial activity against Pseudomonas aeruginosa clinical isolate after 18 to 20 hrs by broth microdilution; format: functional; method in brief: as §1
Escherichia coli [9] = assay: Antimicrobial activity against Escherichia coli after 18 to 20 hrs by broth microdilution; format: functional; method in brief: as §1
[10] = Clearance in rat at 10 mg/kg, iv; format: ADME, organism-based; parameters: dose 10 mg/kg, route intravenous; details: in vivo
Method in brief: (§2)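 Male rats (Wistar Han) and Beagle dogs received 10 mg/kg as a 15 min iv infusion. Serial 200 µL whole-blood samples were taken from 0 to 24 h. Plasma levels were measured by LC–MS/MS against a standard curve after methanol protein precipitation. Parameters were estimated non-compartmentally.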

[11] = Clearance in beagle dog at 10 mg/kg, iv; format: ADME, organism-based, Canis lupus familiaris; parameters: dose 10 mg/kg, route intravenous; details: in vivo; method in brief: as §2
[12] = AUC in beagle dog at 10 mg/kg, iv; format: ADME, organism-based, Canis lupus familiaris; parameters: dose 10 mg/kg, route intravenous; details: plasma; method in brief: as §2
[13] = target: Sodium channel protein type 5 subunit alpha (Homo sapiens, UniProt Q14524); assay: Inhibition of […] channel Nav1.5 (unknown origin)
Method in brief: (§3)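 Automated IonWorks patch clamp was run on CHO or HEK cells expressing each channel. A channel-specific voltage pulse was applied before compound and again about 3 min after addition.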

[14] = target: Sodium-dependent serotonin transporter (Homo sapiens) (UniProt P31645); assay: Inhibition of SERT (unknown origin) at 30 uM
[15] = target: Potassium voltage-gated channel subfamily A member 5 (Homo sapiens, UniProt P22460); assay: Inhibition of potassium channel Kv1.5 (unknown origin); method in brief: as §3
[16] = target: Voltage-dependent T-type calcium channel subunit alpha-1H (Homo sapiens, UniProt O95180); assay: Inhibition of […] channel Cav3.2 (unknown origin); method in brief: as §3
[17] = target: Voltage-dependent L-type calcium channel subunit alpha-1C (Homo sapiens, UniProt Q13936); assay: Inhibition of […] channel Cav1.2 (unknown origin); method in brief: as §3
[18] = target: T1, Potassium voltage-gated channel subfamily KQT member 1 (Homo sapiens, UniProt P51787); assay: Inhibition of potassium channel IKs (unknown origin); method in brief: as §3
T1 sequence (P51787 whole entry): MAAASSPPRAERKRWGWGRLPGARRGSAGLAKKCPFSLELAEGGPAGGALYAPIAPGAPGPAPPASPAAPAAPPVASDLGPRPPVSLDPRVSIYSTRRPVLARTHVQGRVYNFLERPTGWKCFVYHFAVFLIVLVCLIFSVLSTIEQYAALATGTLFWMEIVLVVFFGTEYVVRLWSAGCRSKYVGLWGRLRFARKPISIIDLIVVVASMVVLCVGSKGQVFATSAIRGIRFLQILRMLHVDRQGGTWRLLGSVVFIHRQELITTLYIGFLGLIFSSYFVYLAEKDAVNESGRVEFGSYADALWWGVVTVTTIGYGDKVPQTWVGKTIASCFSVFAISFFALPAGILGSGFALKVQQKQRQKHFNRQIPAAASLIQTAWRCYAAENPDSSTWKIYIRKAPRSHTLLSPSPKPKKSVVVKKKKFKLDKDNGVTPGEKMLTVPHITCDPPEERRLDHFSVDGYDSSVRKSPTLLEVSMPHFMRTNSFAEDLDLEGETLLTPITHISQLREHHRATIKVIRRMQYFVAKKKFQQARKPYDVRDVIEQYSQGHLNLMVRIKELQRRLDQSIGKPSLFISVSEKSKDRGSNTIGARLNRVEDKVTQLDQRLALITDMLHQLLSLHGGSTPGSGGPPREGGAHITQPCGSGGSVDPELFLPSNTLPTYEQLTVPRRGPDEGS

[19] = target: Sodium-dependent noradrenaline transporter (Homo sapiens) (UniProt P23975); assay: Inhibition of NET (unknown origin) at 30 uM
[20] = Volume of distribution in rat at 10 mg/kg, iv; format: ADME, organism-based; parameters: dose 10 mg/kg, route intravenous; details: in vivo; method in brief: as §2
[21] = target: 5-hydroxytryptamine receptor 4 (Homo sapiens) (UniProt Q13639); assay: Inhibition of 5-HT4 receptor (unknown origin) at 30 uM
[22] = Half life in beagle dog at 10 mg/kg, iv; format: ADME, organism-based, Canis lupus familiaris; parameters: dose 10 mg/kg, route intravenous; details: in vivo; method in brief: as §2
[23] = Half life in rat at 10 mg/kg, iv; format: ADME, organism-based; parameters: dose 10 mg/kg, route intravenous; details: in vivo; method in brief: as §2
[24] = Volume of distribution in beagle dog at 10 mg/kg, iv; format: ADME, organism-based, Canis lupus familiaris; parameters: dose 10 mg/kg, route intravenous; details: in vivo; method in brief: as §2
[25] = AUC in rat at 10 mg/kg, iv; format: ADME, organism-based; parameters: dose 10 mg/kg, route intravenous; details: plasma; method in brief: as §2

Chain of Voltage-gated inwardly rectifying potassium channel KCNH2 (Q12809 whole entry): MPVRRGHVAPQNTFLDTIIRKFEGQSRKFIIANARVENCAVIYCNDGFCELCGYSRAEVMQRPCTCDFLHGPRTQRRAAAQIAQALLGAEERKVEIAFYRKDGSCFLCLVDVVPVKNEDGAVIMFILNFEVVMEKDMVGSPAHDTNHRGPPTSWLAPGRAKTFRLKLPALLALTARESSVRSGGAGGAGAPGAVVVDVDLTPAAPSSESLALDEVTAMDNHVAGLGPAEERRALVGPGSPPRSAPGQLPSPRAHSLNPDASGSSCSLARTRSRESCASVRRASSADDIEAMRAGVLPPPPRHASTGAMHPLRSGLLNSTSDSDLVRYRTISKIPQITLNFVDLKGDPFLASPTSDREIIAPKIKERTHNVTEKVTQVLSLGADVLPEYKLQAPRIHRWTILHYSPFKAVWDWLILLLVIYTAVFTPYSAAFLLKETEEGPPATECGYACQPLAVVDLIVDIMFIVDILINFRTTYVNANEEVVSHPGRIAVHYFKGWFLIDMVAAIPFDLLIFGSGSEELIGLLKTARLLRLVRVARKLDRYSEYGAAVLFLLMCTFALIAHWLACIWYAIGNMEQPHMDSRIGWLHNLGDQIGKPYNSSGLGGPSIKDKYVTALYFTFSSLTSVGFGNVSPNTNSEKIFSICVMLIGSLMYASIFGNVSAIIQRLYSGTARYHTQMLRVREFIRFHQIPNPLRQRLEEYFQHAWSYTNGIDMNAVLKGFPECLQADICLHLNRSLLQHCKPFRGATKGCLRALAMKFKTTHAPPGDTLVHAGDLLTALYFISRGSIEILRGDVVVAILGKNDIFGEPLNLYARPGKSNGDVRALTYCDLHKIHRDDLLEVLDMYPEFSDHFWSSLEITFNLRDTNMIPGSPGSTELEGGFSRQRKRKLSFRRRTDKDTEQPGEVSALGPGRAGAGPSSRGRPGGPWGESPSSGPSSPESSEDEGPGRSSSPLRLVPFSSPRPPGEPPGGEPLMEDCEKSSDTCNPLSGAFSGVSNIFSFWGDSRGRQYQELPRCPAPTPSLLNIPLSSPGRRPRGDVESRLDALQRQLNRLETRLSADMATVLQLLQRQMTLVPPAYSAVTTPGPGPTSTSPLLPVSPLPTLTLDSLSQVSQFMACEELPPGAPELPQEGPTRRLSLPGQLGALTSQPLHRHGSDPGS
Chain of Potassium voltage-gated channel subfamily A member 5 (P22460 whole entry): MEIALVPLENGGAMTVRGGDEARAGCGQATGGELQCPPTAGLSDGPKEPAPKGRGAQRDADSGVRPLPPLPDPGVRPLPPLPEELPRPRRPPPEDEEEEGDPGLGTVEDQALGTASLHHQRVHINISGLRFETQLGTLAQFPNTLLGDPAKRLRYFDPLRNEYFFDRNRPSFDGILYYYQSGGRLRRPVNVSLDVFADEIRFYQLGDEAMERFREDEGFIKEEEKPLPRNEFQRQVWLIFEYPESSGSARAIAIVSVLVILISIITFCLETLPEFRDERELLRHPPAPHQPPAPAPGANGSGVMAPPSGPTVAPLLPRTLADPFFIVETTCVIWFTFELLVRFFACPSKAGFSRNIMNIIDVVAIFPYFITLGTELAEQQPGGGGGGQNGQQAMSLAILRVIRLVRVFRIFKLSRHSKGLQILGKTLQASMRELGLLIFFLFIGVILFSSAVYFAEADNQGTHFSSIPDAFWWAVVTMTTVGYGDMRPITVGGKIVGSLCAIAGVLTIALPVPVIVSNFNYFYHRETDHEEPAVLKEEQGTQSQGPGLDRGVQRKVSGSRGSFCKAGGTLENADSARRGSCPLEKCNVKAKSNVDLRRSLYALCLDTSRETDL
Chain of Sodium channel protein type 5 subunit alpha (Q14524 whole entry): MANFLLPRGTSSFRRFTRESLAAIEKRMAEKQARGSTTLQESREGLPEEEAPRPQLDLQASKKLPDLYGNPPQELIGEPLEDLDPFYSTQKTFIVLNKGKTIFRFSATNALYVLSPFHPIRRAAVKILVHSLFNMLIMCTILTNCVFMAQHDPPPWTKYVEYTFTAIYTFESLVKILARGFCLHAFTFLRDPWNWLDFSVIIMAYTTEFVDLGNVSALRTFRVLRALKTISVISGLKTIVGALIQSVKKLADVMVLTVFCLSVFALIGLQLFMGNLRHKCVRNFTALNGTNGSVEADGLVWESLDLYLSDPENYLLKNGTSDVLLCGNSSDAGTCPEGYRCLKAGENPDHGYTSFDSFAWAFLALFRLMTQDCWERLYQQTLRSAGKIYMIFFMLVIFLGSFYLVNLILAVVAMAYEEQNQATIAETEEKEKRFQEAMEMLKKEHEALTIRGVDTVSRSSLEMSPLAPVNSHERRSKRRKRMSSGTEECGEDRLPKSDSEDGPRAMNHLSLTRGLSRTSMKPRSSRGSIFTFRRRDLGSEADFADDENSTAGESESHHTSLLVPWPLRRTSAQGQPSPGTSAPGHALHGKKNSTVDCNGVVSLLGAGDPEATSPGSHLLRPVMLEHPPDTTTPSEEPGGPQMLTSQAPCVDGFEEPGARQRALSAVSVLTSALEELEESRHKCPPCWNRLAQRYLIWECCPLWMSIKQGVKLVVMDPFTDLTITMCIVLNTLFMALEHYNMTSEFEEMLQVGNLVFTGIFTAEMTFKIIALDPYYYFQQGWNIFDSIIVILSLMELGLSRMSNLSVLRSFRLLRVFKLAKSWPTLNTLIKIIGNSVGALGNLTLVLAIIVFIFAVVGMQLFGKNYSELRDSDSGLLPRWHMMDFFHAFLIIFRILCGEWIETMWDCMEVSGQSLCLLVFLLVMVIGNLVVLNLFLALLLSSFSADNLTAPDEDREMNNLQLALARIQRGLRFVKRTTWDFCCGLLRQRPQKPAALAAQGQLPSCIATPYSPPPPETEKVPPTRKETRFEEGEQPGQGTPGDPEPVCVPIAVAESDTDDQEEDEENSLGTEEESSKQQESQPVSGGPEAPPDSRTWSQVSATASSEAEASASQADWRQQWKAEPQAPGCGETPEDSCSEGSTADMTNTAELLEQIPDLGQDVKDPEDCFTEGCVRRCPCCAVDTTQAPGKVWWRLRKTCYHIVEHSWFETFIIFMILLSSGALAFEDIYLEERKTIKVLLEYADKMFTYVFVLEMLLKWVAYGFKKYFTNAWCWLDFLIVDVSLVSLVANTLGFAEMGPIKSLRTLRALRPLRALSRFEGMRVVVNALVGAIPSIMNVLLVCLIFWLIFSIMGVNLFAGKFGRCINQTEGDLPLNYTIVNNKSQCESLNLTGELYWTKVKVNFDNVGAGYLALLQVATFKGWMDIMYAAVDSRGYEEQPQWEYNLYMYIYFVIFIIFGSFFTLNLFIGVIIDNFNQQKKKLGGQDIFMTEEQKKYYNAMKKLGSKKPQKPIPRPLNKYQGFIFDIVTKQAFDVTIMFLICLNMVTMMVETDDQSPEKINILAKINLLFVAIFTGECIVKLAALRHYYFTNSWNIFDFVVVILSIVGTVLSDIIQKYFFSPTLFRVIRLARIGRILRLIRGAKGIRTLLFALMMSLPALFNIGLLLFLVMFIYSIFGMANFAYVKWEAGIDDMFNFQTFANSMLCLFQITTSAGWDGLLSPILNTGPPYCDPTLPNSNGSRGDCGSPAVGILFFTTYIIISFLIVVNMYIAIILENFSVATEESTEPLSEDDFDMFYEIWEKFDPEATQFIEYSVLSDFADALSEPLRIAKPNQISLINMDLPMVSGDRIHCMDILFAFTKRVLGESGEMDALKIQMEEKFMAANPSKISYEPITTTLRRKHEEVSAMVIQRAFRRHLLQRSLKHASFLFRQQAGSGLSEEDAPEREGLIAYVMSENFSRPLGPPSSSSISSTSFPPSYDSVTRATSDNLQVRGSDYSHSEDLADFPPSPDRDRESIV
Chain of 5-hydroxytryptamine receptor 4 (Homo sapiens) (Q13639 whole entry): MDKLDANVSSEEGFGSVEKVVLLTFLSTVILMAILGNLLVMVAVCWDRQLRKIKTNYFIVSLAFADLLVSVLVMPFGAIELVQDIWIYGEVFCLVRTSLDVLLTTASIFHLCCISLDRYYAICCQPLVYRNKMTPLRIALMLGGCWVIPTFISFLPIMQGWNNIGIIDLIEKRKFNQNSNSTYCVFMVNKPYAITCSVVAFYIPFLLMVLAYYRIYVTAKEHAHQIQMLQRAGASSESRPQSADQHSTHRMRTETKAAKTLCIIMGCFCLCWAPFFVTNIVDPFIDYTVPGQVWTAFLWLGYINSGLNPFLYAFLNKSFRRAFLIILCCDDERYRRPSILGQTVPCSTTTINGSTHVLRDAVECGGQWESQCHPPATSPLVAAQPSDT
Chain of Sodium-dependent serotonin transporter (Homo sapiens) (P31645 whole entry, looked up): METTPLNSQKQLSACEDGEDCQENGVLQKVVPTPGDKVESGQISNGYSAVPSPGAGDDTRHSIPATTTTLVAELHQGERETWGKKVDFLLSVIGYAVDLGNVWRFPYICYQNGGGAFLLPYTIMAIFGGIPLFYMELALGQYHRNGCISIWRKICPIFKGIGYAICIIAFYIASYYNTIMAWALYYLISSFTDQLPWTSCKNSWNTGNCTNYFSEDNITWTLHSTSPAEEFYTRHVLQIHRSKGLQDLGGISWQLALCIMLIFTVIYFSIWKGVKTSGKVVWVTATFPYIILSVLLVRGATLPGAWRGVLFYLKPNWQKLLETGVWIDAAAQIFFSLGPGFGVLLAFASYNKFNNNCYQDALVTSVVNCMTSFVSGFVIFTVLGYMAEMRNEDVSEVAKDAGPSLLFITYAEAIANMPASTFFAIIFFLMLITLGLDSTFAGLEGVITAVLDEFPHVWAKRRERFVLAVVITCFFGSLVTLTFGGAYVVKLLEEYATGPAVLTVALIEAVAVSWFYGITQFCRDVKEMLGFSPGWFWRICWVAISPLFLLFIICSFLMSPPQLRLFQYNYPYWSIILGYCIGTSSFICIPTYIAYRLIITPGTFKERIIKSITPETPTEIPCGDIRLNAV

MIC90 (Pseudomonas aeruginosa [1]) [µg/mL] | MIC90 (Escherichia coli [2]) [µg/mL] | IC50 [3] [nM] | solubility [4] [µM] | MIC90 (Staphylococcus aureus) [µg/mL] | fraction unbound [5] | logD [7] | SMILES | IC50 [6] [nM] | other results
8 (≈ 16.7 µM) | 1 (≈ 2.09 µM) | 2 | > 333 | 2 (≈ 4.18 µM) | – | – | COc1ccc2ncc(=O)n(CC[C@]3(N)CC[C@H](NCc4ccc5c(n4)NC(=O)CO5)CC3)c2c1 | – | –
2 (≈ 4.18 µM) | 0.5 (≈ 1.04 µM) | 5 | > 333 | 8 (≈ 16.7 µM) | 0.71 | -0.54 | COc1ccc2ccc(=O)n(C[C@H](N)[C@H]3CC[C@H](NCc4ncc5c(n4)NC(=O)CO5)CC3)c2c1 | > 100000 | –
0.5 (≈ 1.04 µM) | 0.5 (≈ 1.04 µM) | 3 | > 333 | 1 (≈ 2.09 µM) | 0.64 | -0.05 | Cc1cc(=O)n(C[C@H](N)[C@H]2CC[C@H](NCc3ccc4c(n3)NC(=O)CO4)CC2)c2cc(F)ccc12 | – | –
2 (≈ 4.02 µM) | 2 (≈ 4.02 µM) | 4 | > 333 | 4 (≈ 8.04 µM) | 0.56 | -0.42 | COc1cc2c(cc1F)ncc(=O)n2C[C@H](N)[C@H]1CC[C@H](NCc2ncc3c(n2)NC(=O)CO3)CC1 | > 333000 | –
2 (≈ 4.29 µM) | 1 (≈ 2.14 µM) | 34 | > 333 | 16 (≈ 34.3 µM) | – | -1.02 | N[C@@H](Cn1c(=O)ccc2ncc(F)cc21)[C@H]1CC[C@H](NCc2ccc3c(n2)NC(=O)CO3)CC1 | > 100000 | –
– | – | – | – | – | – | – | C[C@H]1COc2c(N3CCN(C)CC3)c(F)cc3c(=O)c(C(=O)O)cn1c23.C[C@H]1COc2c(N3CCN(C)CC3)c(F)cc3c(=O)c(C(=O)O)cn1c23.O [LEVOFLOXACIN] | – | MIC90 (Klebsiella pneumoniae): 64 µg/mL; MIC90 (Pseudomonas aeruginosa [8]): 16 µg/mL; MIC90 (Escherichia coli [9]): 16 µg/mL
8 (≈ 16.1 µM) | 2 (≈ 4.03 µM) | 5 | > 333 | 0.5 (≈ 1.01 µM) | 0.68 | 0.25 | COc1ccc2ncc(=O)n(CC(N)C3(F)CCC(NCc4ccc5c(n4)NC(=O)CO5)CC3)c2c1 (racemic) | > 33000 | –
1 (≈ 2.09 µM) | 0.5 (≈ 1.04 µM) | 2 | > 333 | 8 (≈ 16.7 µM) | 0.78 | -0.86 | COc1cnc2ccc(=O)n(C[C@H](N)[C@H]3CC[C@H](NCc4ccc5c(n4)NC(=O)CO5)CC3)c2c1 | > 333000 | clearance [10]: 47 mL/min/kg; clearance [11]: 14 mL/min/kg; AUC [12]: 3800 ng·h/mL; IC50 [13]: > 333000 nM; inhibition [14]: 32%; IC50 [15]: > 333000 nM; IC50 [16]: > 333000 nM; IC50 [17]: > 333000 nM; IC50 [18]: > 333000 nM; inhibition [19]: 52%; MIC90 (Klebsiella pneumoniae): 8 µg/mL (≈ 16.7 µM); Vd [20]: 13 L/kg; inhibition [21]: 32%; MIC90 (Pseudomonas aeruginosa [8]): 4 µg/mL (≈ 8.36 µM); half-life [22]: 8 h; MIC90 (Escherichia coli [9]): 0.5 µg/mL (≈ 1.04 µM); half-life [23]: 9 h; Vd [24]: 2.7 L/kg; AUC [25]: 3900 ng·h/mL
> 64 | 16 (≈ 31.3 µM) | 39 | > 333 | 64 (≈ 125 µM) | – | – | CNC(Cn1c(=O)cnc2cc(F)c(OC)cc21)[C@H]1CC[C@H](NCc2ncc3c(n2)NC(=O)CO3)CC1 (mixture of isomers) | – | –
16 (≈ 33.4 µM) | 8 (≈ 16.7 µM) | 33 | > 333 | 128 (≈ 267 µM) | > 0.7 | -0.84 | COc1cnc2ccc(=O)n(C[C@@H](N)[C@H]3CC[C@H](NCc4ccc5c(n4)NC(=O)CO5)CC3)c2c1 | > 100000 | –
2 (≈ 4.16 µM) | 0.5 (≈ 1.04 µM) | 2 | > 333 | 4 (≈ 8.32 µM) | 0.66 | 0.06 | Cc1cc(=O)n(C[C@H](N)[C@H]2CC[C@H](NCc3ncc4c(n3)NC(=O)CO4)CC2)c2cc(F)ccc12 | > 333000 | –
0.5 (≈ 1.04 µM) | 0.5 (≈ 1.04 µM) | 1 | > 333 | 1 (≈ 2.09 µM) | 0.7 | -0.36 | COc1ccc2ncc(=O)n(C[C@H](N)[C@H]3CC[C@H](NCc4ccc5c(n4)NC(=O)CO5)CC3)c2c1 | > 333000 | –
0.25 (≈ 0.536 µM) | < 0.06 | 28 | > 333 | 1 (≈ 2.14 µM) | 0.7 | -0.41 | N[C@@H](Cn1c(=O)cnc2ccc(F)cc21)[C@H]1CC[C@H](NCc2ccc3c(n2)NC(=O)CO3)CC1 | 174000 | –
0.5 (≈ 1.04 µM) | 0.2 (≈ 0.417 µM) | 2 | > 333 | 1 (≈ 2.09 µM) | 0.6 | -0.48 | COc1ccc2ncc(=O)n(C[C@H](N)[C@H]3CC[C@H](NCc4ncc5c(n4)NC(=O)CO5)CC3)c2c1 | > 333000 | –
